Reference: ChEMBL document CHEMBL1152946, “6-Amino-2-mercapto-3H-pyrimidin-4-one derivatives as new candidates for the antagonism at the P2Y12 receptors” (Bioorg Med Chem, 2009)

Tests used:
[1] = Antiplatelet activity against 10^-5 M ADP-induced human platelet aggregation at 100 uM by light transmission aggregometry; format: functional
Procedure, shortened: (§1)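 Platelet-rich plasma came from healthy volunteers' blood collected in sodium citrate (9:1) and spun at 150g, 21 °C for 10 min. Samples were prewarmed to 37 °C with compound (10^-4 M) or vehicle, then ADP was added (final 10^-5 or 10^-6 M). Shape change and aggregation were followed by light transmission for 3 min. Results are % of vehicle aggregation, mean of at least 2 experiments.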

[2] = Antiplatelet activity against 10^-6 M ADP-induced human platelet aggregation at 100 uM by light transmission aggregometry; format: functional; procedure, shortened: as §1
[3] = target: T1, Adenosine receptor A3 (Homo sapiens) (UniProt P0DMS8); assay: Displacement of [125I]ABMECA from human adenosine A3 receptor expressed in CHO cells at 10 uM
T1 sequence (whole entry): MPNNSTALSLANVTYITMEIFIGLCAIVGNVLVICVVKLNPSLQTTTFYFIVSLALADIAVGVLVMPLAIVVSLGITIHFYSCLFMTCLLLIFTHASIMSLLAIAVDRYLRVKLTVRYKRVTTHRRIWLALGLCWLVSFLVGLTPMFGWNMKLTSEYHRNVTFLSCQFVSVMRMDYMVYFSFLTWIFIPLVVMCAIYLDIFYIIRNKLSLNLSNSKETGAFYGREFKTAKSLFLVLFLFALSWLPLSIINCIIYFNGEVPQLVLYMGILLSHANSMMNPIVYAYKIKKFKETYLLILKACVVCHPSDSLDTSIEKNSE

[4] = target: Adenosine receptor A2b (Homo sapiens) (UniProt P29275); assay: Antagonist activity at human adenosine A2b receptor expressed in CHO cells expressed in inhibition of cAMP level; design: concentration or dose not given beside the values; conditions: concentration not given here
[5] = target: T2, Adenosine receptor A1 (Homo sapiens) (UniProt P30542); assay: Displacement of [3H]DPCPX from human adenosine A1 receptor expressed in CHO cells at 10 uM; format: cell-based
T2 sequence (whole entry): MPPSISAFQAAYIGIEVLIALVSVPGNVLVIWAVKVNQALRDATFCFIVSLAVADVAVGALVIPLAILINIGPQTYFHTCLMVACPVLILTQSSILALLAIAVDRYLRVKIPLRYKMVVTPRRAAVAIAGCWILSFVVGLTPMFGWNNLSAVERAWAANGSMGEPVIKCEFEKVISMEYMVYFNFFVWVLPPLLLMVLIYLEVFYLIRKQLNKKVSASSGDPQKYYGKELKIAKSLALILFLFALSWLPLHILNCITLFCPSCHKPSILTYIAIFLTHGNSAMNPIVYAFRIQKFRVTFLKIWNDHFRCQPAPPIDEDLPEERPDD
Procedure, shortened: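 Membranes from CHO cells expressing hA1 (50 µg protein) were incubated with [3H]DPCPX 1 nM in 50 mM Tris HCl pH 7.4 for 120 min at 25 °C. Non-specific binding was defined with 10 µM CHA. Bound ligand was separated by GF/B filtration and counted by scintillation. Results are % displacement of specific binding at the bracketed test concentration, mean ± SEM of four experiments in triplicate.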

[6] = target: P2Y purinoceptor 12 (Homo sapiens, UniProt Q9H244); assay: Antagonist activity at human recombinant P2Y12 receptor expressed in CHO FlpIn cells assessed as reduction n 2-methylthio-ADP mediated inhibition of forskolin-induced cAMP response element-directed luciferase expression by bright-glo assay; format: functional, cell-based
Procedure, shortened: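 CHO FlpIN cells stably expressing human P2Y12 were transiently transfected with a pCRE-luc reporter. After 24 h they were switched to physiological salt solution and exposed to forskolin 1 µM ± 2-methylthio-ADP 10 nM plus varying antagonist concentrations (DMSO vehicle) for 3.5 h at 37 °C. Luminescence was read after lysis with Bright-Glo. Responses are % of 2-methylthio-ADP response with DMSO only; n=4–8.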

[7] = target: Adenosine receptor A2a (Homo sapiens) (UniProt P29274); assay: Displacement of [3H]ZM241385 from human adenosine A2A receptor expressed in CHO cells at 10 uM; format: cell-based
Procedure, shortened: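 Membranes from CHO cells expressing hA2A (50 µg protein) were incubated with [3H]ZM-241385 1 nM in 50 mM Tris HCl with 10 mM MgCl2, pH 7.4, for 60 min at 4 °C. Non-specific binding was defined with 1 µM ZM-241385. Samples were filtered on GF/B and counted by scintillation. Results are % displacement at the tested concentration, mean ± SEM of four experiments in triplicate.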

[8] = target: Adenosine receptor A2b (Homo sapiens) (UniProt P29275); assay: Antagonist activity at human adenosine A2b receptor expressed in CHO cells expressed in inhibition of NECA-induced cAMP level; design: concentration or dose not given beside the values; conditions: concentration not given here
[9] = target: T1, Adenosine receptor A3 (Homo sapiens); assay: Displacement of [3H]ABMECA from human adenosine A3 receptor expressed in CHO cells at 10 uM; format: cell-based; conditions: in the assay text read “[125I]ABMECA” for “[3H]ABMECA”
Procedure, shortened: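 Non-specific binding was defined with 1 µM AB-MECA. Samples were filtered on GF/B and radioactivity was counted. Results are % displacement at the tested concentration, mean ± SEM of four experiments in triplicate.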

Adenosine receptor A2a (Homo sapiens), sequence (P29274 whole entry): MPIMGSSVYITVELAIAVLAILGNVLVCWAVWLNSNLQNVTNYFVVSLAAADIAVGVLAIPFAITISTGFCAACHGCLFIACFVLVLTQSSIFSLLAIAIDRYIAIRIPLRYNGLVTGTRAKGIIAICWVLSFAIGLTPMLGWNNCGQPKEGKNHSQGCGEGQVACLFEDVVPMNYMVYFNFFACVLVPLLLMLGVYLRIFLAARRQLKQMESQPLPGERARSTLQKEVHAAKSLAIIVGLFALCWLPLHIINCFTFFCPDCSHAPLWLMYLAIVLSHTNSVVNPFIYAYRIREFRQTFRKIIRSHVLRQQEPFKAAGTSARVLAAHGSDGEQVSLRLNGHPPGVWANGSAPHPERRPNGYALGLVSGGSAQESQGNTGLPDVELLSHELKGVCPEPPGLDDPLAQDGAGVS
P2Y purinoceptor 12, sequence (Q9H244 whole entry): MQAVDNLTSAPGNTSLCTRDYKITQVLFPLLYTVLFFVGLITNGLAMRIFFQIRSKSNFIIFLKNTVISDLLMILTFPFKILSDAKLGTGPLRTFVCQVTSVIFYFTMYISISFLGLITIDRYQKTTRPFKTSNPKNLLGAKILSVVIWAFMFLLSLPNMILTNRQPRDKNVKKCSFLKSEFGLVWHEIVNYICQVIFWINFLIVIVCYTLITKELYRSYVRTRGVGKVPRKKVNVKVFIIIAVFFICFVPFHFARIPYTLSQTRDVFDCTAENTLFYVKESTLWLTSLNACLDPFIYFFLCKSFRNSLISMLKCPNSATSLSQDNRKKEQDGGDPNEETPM

Work on `Nc1cc(OS(=O)(=O)c2ccccc2Cl)nc(SCCO)n1` yielded an Activity [1] of 100% and an Activity [2] of 110%.

Molecule `Cc1ccc(S(=O)(=O)Oc2cc(N)nc(SCCN)n2)cc1` has an Activity [1] of 96%, an Activity [3] of 36% and an Activity [2] of 37%. It also gave an inhibition [4] of 10%, an Activity [5] of 3% and an IC50 [6] of 8.08 µM. It also gave an Activity [7] of 18% and an inhibition [8] of 7%.

For `CN(C)c1cccc2c(S(=O)(=O)Oc3cc(N)nc(SCCN)n3)cccc12`, the Activity [1] was 99% and the Activity [2] was 83%.

`CCCCCSc1nc(N)cc(OS(=O)(=O)c2ccccc2Cl)n1` showed an Activity [1] of 95%, an Activity [3] of 23% and an Activity [2] of 58%. For the same molecule, the inhibition [4] was 8%, the Activity [5] was 4% and the Activity [7] was 1%. It also gave an inhibition [8] of 10%.

In the case of `Nc1cc(=O)[nH]c(SCc2ccccc2Cl)n1`, the Activity [1] is reported as 101% and the Activity [2] is reported as 88%.

With `CN(C)c1cccc2c(S(=O)(=O)Oc3cc(N)nc(SCc4ccccc4Cl)n3)cccc12` the Activity [1] was 101% and the Activity [2] was 96%.

In the case of `Cc1ccc(S(=O)(=O)NCCSc2nc(N)cc(=O)[nH]2)cc1`, the Activity [1] is reported as 89%, the Activity [2] is reported as 51% and the inhibition [4] is reported as 5%. The Activity [5] was 6%, the Activity [9] was 44% and the Activity [7] was 1%. For the same molecule, the inhibition [8] was 3%.

In the case of `CSc1nc(N)cc(OS(=O)(=O)c2ccc(C)cc2)n1`, the Activity [1] is reported as 96% and the Activity [2] is reported as 120%.

`CN(C)c1cccc2c(S(=O)(=O)Oc3cc(N)nc(SCCO)n3)cccc12` gave an Activity [1] of 100%, an Activity [2] of 93% and an inhibition [4] of 7%. The Activity [5] was 48%, the Activity [9] was 47% and the Activity [7] was 1%. For the same molecule, the inhibition [8] was 5%.

In the case of `Nc1cc(=O)[nH]c(SC(c2ccccc2)(c2ccccc2)c2ccccc2)n1`, the Activity [1] is reported as 100% and the Activity [2] is reported as 81%.

`Cc1ccc(S(=O)(=O)Nc2cc(N)nc(SCCN)n2)cc1` gave an Activity [1] of 91% and an Activity [2] of 91%.

In the case of `Nc1cc(OCc2ccccc2Cl)nc(SCc2ccccc2Cl)n1`, the Activity [1] is reported as 95% and the Activity [2] is reported as 86%.

For `CCCCCSc1nc(N)cc(O)n1`, the Activity [1] was 100% and the Activity [2] was 63%.

In the case of `CN(C)c1cccc2c(S(=O)(=O)Oc3cc(N)nc(SCC(F)(F)F)n3)cccc12`, the Activity [1] is reported as 104% and the Activity [2] is reported as 115%.

In the case of `Cc1ccc(S(=O)(=O)Oc2cc(N)nc(SCc3ccccc3Cl)n2)cc1`, the Activity [1] is reported as 100% and the Activity [2] is reported as 68%.

Work on `Cc1ccc(S(=O)(=O)Oc2cc(N)nc(SCC(F)(F)F)n2)cc1` yielded an Activity [1] of 101% and an Activity [2] of 105%.

Molecule `Cc1ccc(S(=O)(=O)Oc2cc(N)nc(SCCNC(=O)OC(C)(C)C)n2)cc1` has an Activity [1] of 97% and an Activity [2] of 75%.

`Cn1c(SCc2ccccc2Cl)nc(N)cc1=O` showed an Activity [1] of 88% and an Activity [2] of 61%.

In the case of `Cc1ccc(S(=O)(=O)Oc2cc(N)nc(SCCO)n2)cc1`, the Activity [1] is reported as 99%, the Activity [2] is reported as 57% and the inhibition [4] is reported as 2%. It also gave an Activity [5] of 2%, an Activity [9] of 46% and an Activity [7] of 1%. For the same molecule, the inhibition [8] was 4%.

Molecule `Nc1cc(OS(=O)(=O)c2ccccc2Cl)nc(SCc2ccccc2Cl)n1` has an Activity [1] of 96% and an Activity [2] of 92%.

`O=C(Nc1ccccc1)Nc1cc(=O)[nH]c(SCc2ccccc2Cl)n1` gave an Activity [1] of 94% and an Activity [2] of 91%.

In the case of `Nc1cc(=O)[nH]c(SCCO)n1`, the Activity [1] is reported as 99% and the Activity [2] is reported as 114%.

In the case of `O=c1cc(O)nc(SCc2ccccc2Cl)[nH]1`, the Activity [1] is reported as 96% and the Activity [2] is reported as 97%.

With `Nc1cc(OS(=O)(=O)c2ccccc2Cl)nc(SCC(F)(F)F)n1` the Activity [1] was 102% and the Activity [2] was 97%.

Work on `CC(C)(C)OC(=O)NCCSc1nc(N)cc(=O)[nH]1` yielded an Activity [1] of 76%, an Activity [2] of 40% and an inhibition [4] of 3%. The Activity [5] was 7%, the Activity [9] was 21% and the Activity [7] was 7%. For the same molecule, the inhibition [8] was 8%.

`CCCCCSc1nc(N)cc(OS(=O)(=O)c2ccc(C)cc2)n1` gave an Activity [1] of 88% and an Activity [2] of 96%.
